Biological target: T1, Beta-galactoside-binding lectin (Gallus gallus, UniProt P07583)
T1 sequence (P07583 whole entry): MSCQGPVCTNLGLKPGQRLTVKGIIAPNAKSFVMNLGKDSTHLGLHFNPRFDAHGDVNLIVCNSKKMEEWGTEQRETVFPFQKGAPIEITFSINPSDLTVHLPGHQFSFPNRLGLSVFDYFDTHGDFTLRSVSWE
Assay: Inhibition of binding of biotinylated chicken galectin-1B to surface immobilized asialofetuin by solid phase assay
Outline: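 Asialofetuin was adsorbed to microtiter wells at a constant coating amount, and its N-glycans served as ligand. Biotinylated lectin at a lectin-specific concentration was added with inhibitor. IC50 (mM) was normalized to lactose, and potency was expressed relative to free lactose. Assays were run in triplicate across up to five independent series.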

- IC50: 4 mM
Structure (SMILES): OC[C@H]1O[C@@H](O[C@H]2[C@H](O)[C@@H](O)[C@H](O)O[C@@H]2CO)[C@H](O)[C@@H](O)[C@H]1O [Lactose, anhydrous]
